Assay results reported in ChEMBL document CHEMBL1142853 (Bioorg Med Chem Lett, 2005).

Legend:
[1] = molecular target: 5-hydroxytryptamine receptor 2A (Rattus norvegicus, UniProt P14842); assay: Inhibition constant against rat 5-hydroxytryptamine 2A receptor using [3H]ketanserin as radioligand with the compound (10 uM) dissolved in DMSO
Method in brief: (§1)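 Competition binding with [3H]ketanserin (5-HT2A), [3H]mesulergine (5-HT2C) or [3H]LSD (5-HT2B) on receptor preparations. Compounds in 10% DMSO were first screened at a single concentration as duplicate determinations, each run in duplicate. Compounds giving >50% inhibition of specific binding were then tested in duplicate from 1 to 100,000 nM. Ki is the mean ± SD of computer-derived estimates, N = 4.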

[2] = molecular target: T1, 5-hydroxytryptamine receptor 2C (Homo sapiens, UniProt P28335); assay: Inhibition constant against human 5-hydroxytryptamine 2C receptor [INI isoforms] using [3H]mesulergine as radioligand with the compound (10 uM) dissolved in DMSO; method in brief: as §1
T1 sequence (P28335 whole entry): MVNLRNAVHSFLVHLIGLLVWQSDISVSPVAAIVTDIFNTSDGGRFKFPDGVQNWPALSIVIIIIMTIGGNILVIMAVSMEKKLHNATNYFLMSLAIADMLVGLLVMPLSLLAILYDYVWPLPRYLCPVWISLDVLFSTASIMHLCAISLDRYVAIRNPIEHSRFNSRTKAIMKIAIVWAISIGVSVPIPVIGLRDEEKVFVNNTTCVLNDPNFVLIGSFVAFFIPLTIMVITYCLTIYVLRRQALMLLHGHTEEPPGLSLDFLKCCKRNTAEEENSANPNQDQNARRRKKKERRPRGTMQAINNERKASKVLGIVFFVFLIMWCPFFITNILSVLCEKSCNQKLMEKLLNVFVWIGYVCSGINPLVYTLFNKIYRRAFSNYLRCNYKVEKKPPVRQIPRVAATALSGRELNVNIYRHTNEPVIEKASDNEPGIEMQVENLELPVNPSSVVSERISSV

[3] = molecular target: T1, 5-hydroxytryptamine receptor 2C; assay: Inhibition constant against human 5-hydroxytryptamine 2C receptor [VGI isoforms] using [3H]mesulergine as radioligand with the compound (10 uM) dissolved in DMSO; method in brief: as §1
[4] = molecular target: T2, 5-hydroxytryptamine receptor 2B (Homo sapiens, UniProt P41595); assay: Inhibition constant against human 5-hydroxytryptamine 2B receptor using [3H]LSD as radioligand with the compound (10 uM) dissolved in DMSO; method in brief: as §1
T2 sequence (P41595 whole entry): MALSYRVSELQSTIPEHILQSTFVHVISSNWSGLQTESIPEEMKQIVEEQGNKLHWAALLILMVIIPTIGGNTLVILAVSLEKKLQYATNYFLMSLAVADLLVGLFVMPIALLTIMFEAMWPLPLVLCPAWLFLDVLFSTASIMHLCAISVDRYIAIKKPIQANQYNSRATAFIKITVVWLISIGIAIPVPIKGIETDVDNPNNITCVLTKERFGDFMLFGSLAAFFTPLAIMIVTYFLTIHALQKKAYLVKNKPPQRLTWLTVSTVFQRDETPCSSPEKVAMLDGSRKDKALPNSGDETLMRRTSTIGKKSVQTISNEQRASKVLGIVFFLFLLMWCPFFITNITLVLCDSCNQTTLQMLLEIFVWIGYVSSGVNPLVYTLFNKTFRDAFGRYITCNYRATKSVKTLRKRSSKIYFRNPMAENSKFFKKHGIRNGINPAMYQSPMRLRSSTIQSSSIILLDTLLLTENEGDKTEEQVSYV

[5] = molecular target: T3, 5-hydroxytryptamine receptor 2C (Rattus norvegicus, UniProt P08909); assay: Inhibition constant against rat 5-hydroxytryptamine 2C receptor using [3H]mesulergine as radioligand with the compound (10 uM) dissolved in DMSO; method in brief: as §1
T3 sequence (P08909 whole entry): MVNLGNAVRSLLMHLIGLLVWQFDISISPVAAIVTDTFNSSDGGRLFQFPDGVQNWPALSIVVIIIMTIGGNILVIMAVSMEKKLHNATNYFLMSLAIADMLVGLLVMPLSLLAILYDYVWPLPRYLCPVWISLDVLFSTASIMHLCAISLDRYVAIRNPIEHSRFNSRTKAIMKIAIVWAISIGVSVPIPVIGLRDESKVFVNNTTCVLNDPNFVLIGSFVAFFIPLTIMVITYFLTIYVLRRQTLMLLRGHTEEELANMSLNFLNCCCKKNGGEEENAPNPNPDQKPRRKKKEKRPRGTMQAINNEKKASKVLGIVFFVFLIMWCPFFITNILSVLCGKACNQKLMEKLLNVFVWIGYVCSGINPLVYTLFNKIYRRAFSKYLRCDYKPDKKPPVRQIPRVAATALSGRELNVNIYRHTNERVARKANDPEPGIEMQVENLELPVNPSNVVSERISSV

[6] = molecular target: T4, 5-hydroxytryptamine receptor 2A (Homo sapiens, UniProt P28223); assay: Inhibition constant against human 5-hydroxytryptamine 2A receptor using [3H]ketanserin as radioligand with the compound (10 uM) dissolved in DMSO; method in brief: as §1
T4 sequence (P28223 whole entry): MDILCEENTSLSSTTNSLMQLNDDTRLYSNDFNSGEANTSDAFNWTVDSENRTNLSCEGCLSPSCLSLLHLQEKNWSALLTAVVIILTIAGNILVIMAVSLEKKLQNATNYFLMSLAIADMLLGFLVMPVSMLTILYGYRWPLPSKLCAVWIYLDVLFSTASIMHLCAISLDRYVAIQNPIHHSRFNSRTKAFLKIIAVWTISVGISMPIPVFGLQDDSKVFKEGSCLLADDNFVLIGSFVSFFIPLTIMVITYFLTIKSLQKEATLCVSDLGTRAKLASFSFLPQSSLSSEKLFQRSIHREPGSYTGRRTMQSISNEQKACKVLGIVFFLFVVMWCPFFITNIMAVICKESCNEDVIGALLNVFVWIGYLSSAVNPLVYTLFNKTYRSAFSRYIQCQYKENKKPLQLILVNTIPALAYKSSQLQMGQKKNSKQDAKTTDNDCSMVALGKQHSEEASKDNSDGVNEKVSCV

[7] = molecular target: T1, 5-hydroxytryptamine receptor 2C; assay: Effective concentration required for accumulation of [3H]inositol phosphate in cells stably expressing human 5-hydroxytryptamine 2C receptor determined by phosphoinositide hydrolysis assay; type: functional
[8] = molecular target: T4, 5-hydroxytryptamine receptor 2A; assay: Effective concentration required for accumulation of [3H]inositol phosphate in cells stably expressing human 5-hydroxytryptamine 2A receptor determined by phosphoinositide hydrolysis assay; type: functional
Method in brief: (§2)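 Phosphoinositide hydrolysis measured in cells expressing human 5-HT2A (stable) or 5-HT2B (transient) receptors, loaded overnight with [3H]inositol (15 Ci/mmol; 1 mCi/mL as supplied) in serum-free, inositol-free DMEM. Where SD is given, N ≥ 3.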

[9] = molecular target: T2, 5-hydroxytryptamine receptor 2B; assay: Antagonistic activity against accumulation of [3H]inositol phosphate in cells transiently expressing human 5-hydroxytryptamine 2B receptor determined by phosphoinositide hydrolysis assay; type: functional; details: filed as antagonist
Method in brief: (§3)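 Phosphoinositide hydrolysis assay with human receptors, 5-HT2A and 5-HT2C expressed stably and 5-HT2B transiently. Cells were loaded overnight with [3H]inositol (15 Ci/mmol; 1 mCi/mL as supplied) in inositol-free DMEM without serum.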

[10] = molecular target: T5, 5-hydroxytryptamine receptor 2C (Homo sapiens) (UniProt P28335); assay: Antagonistic activity against accumulation of [3H]inositol phosphate in cells stably expressing human 5-hydroxytryptamine 2C receptor determined by phosphoinositide hydrolysis assay; type: functional; details: filed as antagonist; method in brief: as §3
T5 sequence (whole entry): T1 sequence (P28335 whole entry)

[11] = molecular target: T4, 5-hydroxytryptamine receptor 2A; assay: Antagonistic activity against accumulation of [3H]-inositol phosphate in cells stably expressing human 5-hydroxytryptamine 2A receptor determined by phosphoinositide hydrolysis assay; type: functional; details: filed as antagonist; method in brief: as §3
[12] = molecular target: T2, 5-hydroxytryptamine receptor 2B; assay: Effective concentration required for accumulation of [3H]inositol phosphate in cells transiently expressing human 5-hydroxytryptamine 2B receptor determined by phosphoinositide hydrolysis assay; type: functional; method in brief: as §2

Sequence of 5-hydroxytryptamine receptor 2A (Rattus norvegicus, UniProt P14842) (P14842 whole entry): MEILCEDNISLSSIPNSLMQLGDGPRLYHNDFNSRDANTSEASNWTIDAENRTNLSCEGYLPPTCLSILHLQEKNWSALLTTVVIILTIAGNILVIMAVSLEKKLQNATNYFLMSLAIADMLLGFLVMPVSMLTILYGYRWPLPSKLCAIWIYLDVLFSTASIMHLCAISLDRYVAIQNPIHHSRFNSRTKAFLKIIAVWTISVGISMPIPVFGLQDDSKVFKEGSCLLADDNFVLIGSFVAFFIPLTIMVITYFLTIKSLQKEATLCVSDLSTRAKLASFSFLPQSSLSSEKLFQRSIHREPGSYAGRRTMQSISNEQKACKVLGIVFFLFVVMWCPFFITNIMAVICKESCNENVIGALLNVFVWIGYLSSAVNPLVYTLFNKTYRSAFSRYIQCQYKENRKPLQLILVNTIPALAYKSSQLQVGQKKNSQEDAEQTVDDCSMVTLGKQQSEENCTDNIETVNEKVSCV

| SMILES | Ki [1] [nM] | Ki [2] [nM] | Ki [3] [nM] | Ki [4] [nM] | Ki [5] [nM] | Ki [6] [nM] | EC50 [7] [nM] | EC50 [8] [nM] | Activity [9] | Activity [10] | Activity [11] | EC50 [12] [nM] |
| --- | --- | --- | --- | --- | --- | --- | --- | --- | --- | --- | --- | --- |
| CN(C)CCc1cn(C)c2cccc(OP(=O)(O)O)c12 | > 10000 | > 10000 | 540 | 5500 | > 10000 | > 10000 | – | – | – | – | – | – |
| CN(C)CCn1ccc2c(O)cccc21 | > 10000 | 2180 | 4200 | – | 9350 | – | – | – | – | – | – | – |
| CN(C)CCc1c[nH]c2cccc(OP(=O)(O)O)c12 [PSILOCYBIN] | – | – | – | – | – | – | 506 | 3480 | – | – | – | – |
| Oc1cccc2[nH]cc(CCN3CCCc4ccccc43)c12 | 8370 | 468 | – | 5570 | 1450 | – | – | – | – | – | – | – |
| CN1CCN(CCc2c[nH]c3cccc(O)c23)CC1 | 6900 | 103 | – | 116 | > 10000 | 9750 | – | – | – | – | – | – |
| CN(C)CCc1c[nH]c2cc(O)ccc12 | > 10000 | > 10000 | 6800 | 6300 | 19000 | 7600 | – | – | – | – | – | – |
| CC(Cc1c[nH]c2cccc(O)c12)N(C)C (centres undefined) | – | 126 | – | 745 | – | 982 | – | – | – | – | – | – |
| Oc1cccc2[nH]cc(CCN3CCCC3)c12 | – | 275 | 1770 | 423 | – | 429 | – | – | – | – | – | – |
| CN(C)Cc1c[nH]c2cccc(O)c12 | 834 | 24 | 12.6 | 1240 | 49 | 923 | – | – | Antagonist | Antagonist | Antagonist | – |
| CCCCn1cc(CCN(C)C)c2c(OP(=O)(O)O)cccc21 | > 10000 | 73 | 210 | 170 | 5700 | 3000 | – | – | Antagonist | Antagonist | Antagonist | – |
| Cc1[nH]c2cccc(O)c2c1CCN(C)C | 1680 | – | 539 | – | 1280 | 122 | – | – | – | – | – | – |
| CCCCn1cc(CCN(C)C)c2c(O)cccc21 | 200 | 4.4 | 14 | 5.8 | 15.7 | 310 | 595 | 32 | – | – | – | – |
| CN(C)Cc1cn(C)c2cccc(O)c12 | – | 87 | 125 | 1240 | – | 498 | – | – | – | – | – | – |
| CN(C)CCCc1c[nH]c2cccc(O)c12 | – | 1110 | 84 | 98 | – | 588 | – | – | – | – | – | – |
| CN(C)CCc1c[nH]c2cccc(F)c12 | 1010 | 82 | 84 | 8.39 | 359 | 335 | 99 | 949 | – | – | – | 1180 |
| CN(C)CCc1cn(C)c2cccc(O)c12 | 590 | 7 | 33 | 38 | 48 | 900 | 12 | 633 | – | – | – | – |
